Legend:
Hepatitis C virus [1] = assay: Antiviral activity against HCV genotype 1b infected in human Huh7/Rep-Feo1b replicon cells assessed as inhibition of viral RNA replication at 50 uM measured after 48 hrs by luciferase reporter gene assay relative to control; type: functional, Hepacivirus hominis; conditions: Huh-7, 48 h
Method in brief: (§1)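 Replicon cells (gt1b firefly luciferase; gt2a Renilla luciferase) in DMEM/10% FBS with G418, ~1 × 10^4 cells/well, dosed 12 h after seeding with 50 µM compound or DMSO (1% final) for 48 h at 37 °C. Cells were PBS-washed and luciferase read; % inhibition was taken versus DMSO-treated cells, mean±SD, n=3.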

Hepatitis C virus [2] = assay: Antiviral activity against Hepatitis C virus genotype 1b infected in human MH14 cells assessed as inhibition of viral RNA replication after 48 hrs by quantitative RT-PCR analysis; type: functional, cell-based
Method in brief: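 MH-14 cells carrying HCV subgenomic replicons, in 12-well plates, were treated with a range of concentrations or DMSO 12 h after seeding. Cellular HCV RNA was quantified by qRT-PCR with HCV-specific primers, using β-actin primers as reference.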

[3] = Cytotoxicity against human Huh7.5 cells measured after 48 hrs by MTS assay; type: toxicity, cell-based, Huh-7; conditions: for CC50 at 48 h: Huh7.5 cells; for Activity: huh-7, 48 h
Method in brief: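 Parental Huh7.5 cells were treated 12 h after seeding with 8-10 dilutions of compound or DMSO (1% final) for 48 h at 37 °C. Viability was read by MTS bioreduction to formazan. CC50 is the concentration halving the MTS signal, mean ± SD of three independent experiments.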

Hepatitis C virus [4] = assay: Antiviral activity against HCV genotype 1b infected in human Huh7/Rep-Feo1b replicon cells assessed as inhibition of viral RNA replication measured after 48 hrs by luciferase reporter gene assay; type: functional, cell-based, Hepacivirus hominis; conditions: Huh-7, 48 h
Method in brief: (§2)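 EC50 from concentration-response in replicon cells (gt1b firefly, gt2a Renilla luciferase reporter) maintained with G418. Compound added 12 h post-seeding (~1 × 10^4 cells/well), 48 h exposure, DMSO 1% final. Luciferase was compared with DMSO controls; the value is the mean ± SD of three independent 8-12 point quarter-log dilution series, calculated with CalcuSyn.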

[5] = Selectivity index, ratio of CC50 for human Huh7.5 cells to EC50 for HCV genotype 2a infected in human Huh7.5-FGR-JC1-Rluc2A replicon cells; set-up: species or system Huh-7
[6] = Selectivity index, ratio of CC50 for human Huh7.5 cells to EC50 for HCV genotype 1b infected in human Huh7/Rep-Feo1b replicon cells; set-up: species or system Huh-7
Hepatitis C virus [7] = assay: Antiviral activity against HCV genotype 2a infected in human Huh7.5-FGR-JC1-Rluc2A replicon cells assessed as inhibition of viral RNA replication at 50 uM measured after 48 hrs by luciferase reporter gene assay relative to control; type: functional, Hepacivirus hominis; conditions: Huh-7, 48 h; method in brief: as §1
Hepatitis C virus [8] = assay: Antiviral activity against HCV genotype 2a infected in human Huh7.5-FGR-JC1-Rluc2A replicon cells assessed as inhibition of viral RNA replication incubated for 48 hrs by luciferase reporter gene assay; type: functional, cell-based, Hepacivirus hominis; conditions: Huh-7, 48 h; method in brief: as §2

Row | SMILES | inhibition at 50 µM (Hepatitis C virus [1]) [%] | inhibition (Hepatitis C virus [2]; Hepacivirus hominis) | EC50 (Hepatitis C virus [2]; MH14, 48 h) [µM] | CC50 at 48 h [3] [µM] | EC50 (Hepatitis C virus [4]) [µM] | Ratio CC50/EC50 [5] | Ratio CC50/EC50 [6] | inhibition at 50 µM (Hepatitis C virus [7]) [%] | EC50 (Hepatitis C virus [8]) [µM] | Activity [3] [%]
1 | CCOC(=O)[C@@H]1C[C@@H]2/C(=N/Nc3ccccc3)CCCC[C@@H]2N1S(=O)(=O)c1ccc(C)cc1 (racemic) | 88 | Dose-dependent effect | 3.82 | > 200 | 1.8 | 44.2 | 112.4 | 70 | 4.5 | –
2 | C[C@]12C[C@@H](Cc3ccccc3)N(Cc3ccccc3)[C@H]1CCCC(=O)N2 (racemic) | 87 | – | – | > 50 | 18.2 | >4.3 | >2.7 | 95 | 11.5 | 60
3 | CCOC(=O)[C@@H]1C[C@@H]2/C(=N/NC(N)=S)CCCC[C@@H]2N1S(=O)(=O)c1ccc(C)cc1 (racemic) | 66 | – | – | > 200 | 14.3 | 17.3 | 14 | 58 | 11.6 | –
4 | O=C1CCCC[C@@H]2[C@@H]1[C@H](c1cccc(F)c1)CN2Cc1ccccc1 (racemic) | 83 | – | – | > 50 | 11.7 | >31.8 | >4.2 | 97 | 1.6 | 63
